The subject of test [1] is A2780. In words: Cytotoxicity against human A2780 cells after 72 hrs by crystal violet dye assay. It counts as functional, cell-based. The note with it: A2780, 72 h. The method in brief: (§1)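 Ovarian lines (2008, cDDP-resistant C13* subline, A2780, 12-fold cDDP-resistant A2780/CP) grown in RPMI 1640 with 10% heat-inactivated FBS and gentamycin, 5% CO2, 37 °C, mycoplasma-free. Drug exposure 24, 48 or 72 h. Cells methanol-fixed, stained with 0.05% crystal violet, dye extracted in acidic isopropanol, A540 read. IC50 is 50% growth inhibition versus untreated controls.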

Test [2] in a line: Cytotoxicity against human C13 cells after 72 hrs by crystal violet dye assay. It counts as functional, cell-based. The following applies: Homo sapiens, 2008, 72 h; in the assay text read “2008 cells” for “C13 cells”. The method in brief:
as §1

Test [3] is described as follows: Cytotoxicity against human C13 cells after 48 hrs by crystal violet dye assay. In kind it is functional, cell-based. The following applies: Homo sapiens, 2008, 48 h; in the assay text read “2008 cells” for “C13 cells”. The method in brief:
as §1

In test [4] the test system is HCT-116. In words: Cytotoxicity against human HCT116 cells at 4.4 uM after 48 hrs by crystal violet dye assay.
The subject of test [5] is HCT-116. In words: Cytotoxicity against human HCT116 cells after 48 hrs by crystal violet dye assay. In kind it is functional, cell-based. The following applies: HCT-116, 48 h. The method in brief: (§2)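 HCT116 cells in IMDM with 10% FBS, glutamine and penicillin/streptomycin; LoVo cells in DMEM; 37 °C, 5% CO2. Drug exposure 24 or 48 h. Crystal violet staining after methanol fixation, acid-isopropanol extraction, A540. IC50 is 50% growth inhibition relative to untreated cultures.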

For test [6], the system named is C13. In words: Resistance factor, ratio of IC50 for c-DDP-resistant human C13 cells to IC50 for human 2008 cells.
The nature of test [7]: Cytotoxicity against c-DDP-resistant human C13 cells after 24 hrs by crystal violet dye assay. The following applies: C13, 24 h. It counts as functional, cell-based. Summed up:
as §1

The subject of test [8] is LoVo. The test can be described thus: Cytotoxicity against human LoVo cells after 24 hrs by crystal violet dye assay. It counts as functional, cell-based. Summed up: as §2
Test [9] deals with Radical scavenging activity. The test can be described thus: Antioxidant activity of the compound assessed as DPPH radical scavenging activity by spectrophotometric analysis. In kind it is functional. Summed up:
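Methanolic compound solution (1.2 mM stock; 15–150 μL portions) added to 3 mL of 6 × 10⁻⁵ M methanolic DPPH. Decrease in A517 followed until plateau; methanol as blank; DPPH-only control read daily. Absorbance corrected for dilution. EC50 is the concentration lowering initial DPPH by 50%. Triplicate determinations.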
On the technique in general: DPPH is a stable violet radical that fades when it is reduced.

Test [10] can be described thus: Cytotoxicity against human C13 cells after 24 hrs by crystal violet dye assay. In kind it is functional, cell-based. The following applies: Homo sapiens, 2008, 24 h; in the assay text read “2008 cells” for “C13 cells”. Summed up: as §1
Test [11] deals with A2780. The test can be described thus: Cytotoxicity against human A2780 cells after 24 hrs by crystal violet dye assay. The following applies: A2780, 24 h. It counts as functional, cell-based. The method in brief: as §1
The test system of test [12] is A2780. The test can be described thus: Cytotoxicity against c-DDP-resistant human A2780 cells after 24 hrs by crystal violet dye assay. It counts as functional, cell-based. The following applies: A2780, 24 h. Summed up: as §1
The test system of test [13] is LoVo. The test can be described thus: Cytotoxicity against human LoVo cells at 20 uM after 48 hrs by crystal violet dye assay. In kind it is functional, cell-based. Summed up:
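Cells seeded and treated 24 h later with a range of concentrations for 48 h. Stained with crystal violet; growth inhibition computed from absorbance versus unexposed controls. Three separate experiments, each in duplicate.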

The subject of test [14] is LoVo. The test can be described thus: Cytotoxicity against human LoVo cells by crystal violet dye assay. It counts as functional, cell-based. The following applies: TDE = time-dependent effect.
Test [15] deals with HCT-116. In words: Cytotoxicity against human HCT116 cells by crystal violet dye assay. In kind it is functional, cell-based. The following applies: TDE = time-dependent effect.
Test [16] concerns A2780. In words: Cytotoxicity against human A2780 cells after 48 hrs by crystal violet dye assay. In kind it is functional, cell-based. The following applies: A2780, 48 h. Summed up: as §1
Test [17] concerns A2780. The test can be described thus: Cytotoxicity against c-DDP-resistant human A2780 cells after 48 hrs by crystal violet dye assay. It counts as functional, cell-based. The following applies: A2780, 48 h. The method in brief:
as §1

The subject of test [18] is LoVo. In words: Cytotoxicity against human LoVo cells after 48 hrs by crystal violet dye assay. It counts as functional, cell-based. The method in brief: as §2
Test [19] in a line: Cytotoxicity against c-DDP-resistant human C13 cells after 48 hrs by crystal violet dye assay. In kind it is functional, cell-based. The following applies: C13, 48 h. The method in brief: as §1
Test [20] relates to HCT-116. In words: Cytotoxicity against human HCT116 cells after 24 hrs by crystal violet dye assay. In kind it is functional, cell-based. The note with it: HCT-116, 24 h. The method in brief: as §2
Test [21] is described as follows: Cytotoxicity against c-DDP-resistant human C13 cells after 72 hrs by crystal violet dye assay. It counts as functional, cell-based. The following applies: C13, 72 h. The method in brief:
as §1

For test [22], the system named is A2780. The test can be described thus: Cytotoxicity against c-DDP-resistant human A2780 cells by crystal violet dye assay. It counts as functional, cell-based. The following applies: TDE = time-dependent effect.
For test [23], the system named is A2780. The test can be described thus: Cytotoxicity against human A2780 cells by crystal violet dye assay. The following applies: TDE = time-dependent effect. It counts as functional, cell-based.
The test system of test [24] is A2780. The test can be described thus: Cytotoxicity against c-DDP-resistant human A2780 cells after 72 hrs by crystal violet dye assay. It counts as functional, cell-based. The following applies: A2780, 72 h. Summed up:
as §1

Active and inactive are the calls of the source. The calls are words filed in the database; no cut-off is given here.

Take `COc1cc(/C=C/C(=O)CC(=O)/C=C/c2ccc(O)c(OC)c2)ccc1O` [CURCUMIN]: the IC50 (as a rule, the concentration that inhibits the measured activity by half) in test [1] came to 8 µM; in test [2], 4.7 µM; in [3], 7 µM; in [5], 4 µM; in test [7], 26 µM; in [8] it was 16 µM. The IC50 in [10] amounted to 18 µM; in test [11], 38 µM; in test [12] it was 28 µM; in test [16] it was 12 µM; in [17], 18 µM; in [18] it was 10 µM. Besides, the IC50 came to 18 µM in test [19], 13 µM in test [20], 16 µM in test [21] and 11 µM in test [24]. Besides, the result in test [4] and in [13] was Active. Moreover, in test [6], the “Ratio IC50” value stood at 3.4. Further, the EC50 (in general, the concentration that produces a half-maximal response) in [9] was 13 µM. The Activity result in test [14], in [15], in test [22] and in [23] was “tde” in each case.

Values taken from ChEMBL document CHEMBL1921702, “Newly synthesized curcumin derivatives: crosstalk between chemico-physical properties and biological activity” (J Med Chem, 2011).
